≈ marks a conversion by molar mass, not a printed value.
Experiments:
[1] = target: Sigma non-opioid intracellular receptor 1 (Cavia porcellus, UniProt Q60492); experiment: Displacement of [3H]-(+)pentazocine from sigma-1 receptor in guinea pig brain membranes after 120 mins by scintillation counting method; format: cell membranes, Membrane
[2] = target: T1, Sigma intracellular receptor 2 (Rattus norvegicus, UniProt Q5U3Y7); experiment: Displacement of [3H]-Di-o-tolylguanidine from sigma-2 receptor in rat liver membranes after 120 mins by scintillation counting method; format: cell membranes, Membrane
T1 sequence (Q5U3Y7 whole entry): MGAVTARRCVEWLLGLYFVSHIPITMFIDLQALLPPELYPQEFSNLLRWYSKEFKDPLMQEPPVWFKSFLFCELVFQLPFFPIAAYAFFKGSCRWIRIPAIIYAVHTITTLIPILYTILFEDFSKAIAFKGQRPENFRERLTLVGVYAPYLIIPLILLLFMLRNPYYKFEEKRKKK

[3] = target: Glutamate receptor ionotropic, NMDA 2B (Homo sapiens) (UniProt Q13224); experiment: Displacement of [3H]ifenprodil from GluN2B (unknown origin) expressed in mouse L(tk-) cell membranes co-expressing GluN1a at 1 uM incubated for 120 mins by scintillation counting method relative to control
[4] = target: T2, Sigma intracellular receptor 2 (Rattus norvegicus) (UniProt Q5U3Y7); experiment: Displacement of [3H]-Di-o-tolylguanidine from sigma-2 receptor in rat liver membranes at 1 uM after 120 mins by scintillation counting method relative to control; format: cell membranes; conditions: Membrane
T2 sequence (whole entry): T1 sequence (Q5U3Y7 whole entry)

[5] = target: Glutamate receptor ionotropic, NMDA 2B (Homo sapiens, UniProt Q05586+Q13224); experiment: Displacement of [3H]ifenprodil from GluN2B (unknown origin) expressed in mouse L(tk-) cell membranes co-expressing GluN1a incubated for 120 mins by scintillation counting method
[6] = Antioxidant activity assessed as ABTS radical scavenging activity incubated for 40 mins; format: functional
[7] = Antioxidant activity in pH 7.4 PBS assessed as H2O2 radical scavenging activity; format: functional
[8] = Cytotoxicity against human PANC1 cells assessed as cell viability at 100 uM after 48 hrs by MTT assay relative to control; format: cell-based; conditions: PANC-1 cells, read-out: Activity
Method in brief: (§1)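 Viability of human pancreatic carcinoma PANC1 and neuroblastoma SH-SY5Y cells, both chosen for high σ1R expression, measured by MTT assay across several test concentrations; viability expressed as percent.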

PANC-1 = experiment: Cytotoxicity against human PANC1 cells at 12.5 to 100 uM after 48 hrs by MTT assay; format: cell-based; conditions: panc-1, 48 h; method in brief: as §1
SH-SY5Y = experiment: Cytotoxicity against human SH-SY5Y cells at 12.5 to 100 uM after 48 hrs by MTT assay; format: cell-based; method in brief: as §1
[9] = Cytotoxicity against human SH-SY5Y cells assessed as cell viability at 100 uM after 48 hrs by MTT assay relative to control; format: cell-based; conditions: read-out: Activity; method in brief: as §1
[10] = Cytotoxicity against human SH-SY5Y cells assessed as cell viability at 50 uM after 48 hrs by MTT assay relative to control; format: cell-based; conditions: read-out: Activity; method in brief: as §1
[11] = Cytotoxicity against human PANC1 cells assessed as cell viability at 50 uM after 48 hrs by MTT assay relative to control; format: cell-based; conditions: PANC-1 cells, read-out: Activity; method in brief: as §1

Chain of Glutamate receptor ionotropic, NMDA 2B (Homo sapiens) (Q13224 27-1484 limits assumed): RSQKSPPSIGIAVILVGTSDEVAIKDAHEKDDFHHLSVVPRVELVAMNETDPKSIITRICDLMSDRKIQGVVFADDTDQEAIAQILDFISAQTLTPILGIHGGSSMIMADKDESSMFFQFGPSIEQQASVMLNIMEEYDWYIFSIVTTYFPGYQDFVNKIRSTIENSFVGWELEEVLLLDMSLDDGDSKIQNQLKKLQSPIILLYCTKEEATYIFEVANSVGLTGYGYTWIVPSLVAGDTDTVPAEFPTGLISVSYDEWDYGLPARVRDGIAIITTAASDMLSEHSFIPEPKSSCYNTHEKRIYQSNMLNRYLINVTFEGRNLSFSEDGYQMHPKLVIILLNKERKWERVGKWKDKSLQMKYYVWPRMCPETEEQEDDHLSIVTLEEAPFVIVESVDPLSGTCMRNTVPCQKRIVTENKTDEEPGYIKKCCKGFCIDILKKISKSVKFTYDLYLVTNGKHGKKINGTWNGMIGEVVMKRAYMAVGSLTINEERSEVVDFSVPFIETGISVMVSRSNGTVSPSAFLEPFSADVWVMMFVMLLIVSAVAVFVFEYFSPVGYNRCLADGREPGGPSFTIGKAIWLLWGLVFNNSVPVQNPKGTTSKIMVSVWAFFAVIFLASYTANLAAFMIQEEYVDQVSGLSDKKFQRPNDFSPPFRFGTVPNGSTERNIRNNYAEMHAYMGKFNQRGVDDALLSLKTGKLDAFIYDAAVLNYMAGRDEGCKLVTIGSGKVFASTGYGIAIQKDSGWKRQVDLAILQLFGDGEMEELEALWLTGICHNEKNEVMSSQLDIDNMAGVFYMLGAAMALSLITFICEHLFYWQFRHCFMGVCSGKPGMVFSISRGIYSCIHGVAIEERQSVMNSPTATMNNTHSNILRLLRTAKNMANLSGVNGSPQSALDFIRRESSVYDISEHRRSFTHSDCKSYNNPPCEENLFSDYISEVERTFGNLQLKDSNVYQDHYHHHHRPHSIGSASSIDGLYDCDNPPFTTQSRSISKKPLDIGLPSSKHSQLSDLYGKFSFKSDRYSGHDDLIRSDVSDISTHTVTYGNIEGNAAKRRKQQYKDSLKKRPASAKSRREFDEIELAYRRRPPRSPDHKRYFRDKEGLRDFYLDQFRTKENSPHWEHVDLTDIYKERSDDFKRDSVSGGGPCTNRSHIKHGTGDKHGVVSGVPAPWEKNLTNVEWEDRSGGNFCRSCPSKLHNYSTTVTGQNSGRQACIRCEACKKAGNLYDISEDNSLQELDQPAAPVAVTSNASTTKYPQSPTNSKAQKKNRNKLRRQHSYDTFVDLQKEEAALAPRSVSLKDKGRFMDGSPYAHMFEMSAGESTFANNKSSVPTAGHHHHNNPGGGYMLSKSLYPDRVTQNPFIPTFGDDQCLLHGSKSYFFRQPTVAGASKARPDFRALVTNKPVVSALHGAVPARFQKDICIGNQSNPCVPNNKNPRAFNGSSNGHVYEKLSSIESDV
Chain of Sigma non-opioid intracellular receptor 1 (Q60492 whole entry): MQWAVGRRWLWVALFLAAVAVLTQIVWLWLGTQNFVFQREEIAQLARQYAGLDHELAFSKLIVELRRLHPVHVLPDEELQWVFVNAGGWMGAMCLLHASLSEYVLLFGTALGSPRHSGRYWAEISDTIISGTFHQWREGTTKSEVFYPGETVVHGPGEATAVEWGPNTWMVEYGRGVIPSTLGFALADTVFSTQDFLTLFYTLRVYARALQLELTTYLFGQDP
Chain of Glutamate receptor ionotropic, NMDA 2B (Q13224 whole entry, one chain of several): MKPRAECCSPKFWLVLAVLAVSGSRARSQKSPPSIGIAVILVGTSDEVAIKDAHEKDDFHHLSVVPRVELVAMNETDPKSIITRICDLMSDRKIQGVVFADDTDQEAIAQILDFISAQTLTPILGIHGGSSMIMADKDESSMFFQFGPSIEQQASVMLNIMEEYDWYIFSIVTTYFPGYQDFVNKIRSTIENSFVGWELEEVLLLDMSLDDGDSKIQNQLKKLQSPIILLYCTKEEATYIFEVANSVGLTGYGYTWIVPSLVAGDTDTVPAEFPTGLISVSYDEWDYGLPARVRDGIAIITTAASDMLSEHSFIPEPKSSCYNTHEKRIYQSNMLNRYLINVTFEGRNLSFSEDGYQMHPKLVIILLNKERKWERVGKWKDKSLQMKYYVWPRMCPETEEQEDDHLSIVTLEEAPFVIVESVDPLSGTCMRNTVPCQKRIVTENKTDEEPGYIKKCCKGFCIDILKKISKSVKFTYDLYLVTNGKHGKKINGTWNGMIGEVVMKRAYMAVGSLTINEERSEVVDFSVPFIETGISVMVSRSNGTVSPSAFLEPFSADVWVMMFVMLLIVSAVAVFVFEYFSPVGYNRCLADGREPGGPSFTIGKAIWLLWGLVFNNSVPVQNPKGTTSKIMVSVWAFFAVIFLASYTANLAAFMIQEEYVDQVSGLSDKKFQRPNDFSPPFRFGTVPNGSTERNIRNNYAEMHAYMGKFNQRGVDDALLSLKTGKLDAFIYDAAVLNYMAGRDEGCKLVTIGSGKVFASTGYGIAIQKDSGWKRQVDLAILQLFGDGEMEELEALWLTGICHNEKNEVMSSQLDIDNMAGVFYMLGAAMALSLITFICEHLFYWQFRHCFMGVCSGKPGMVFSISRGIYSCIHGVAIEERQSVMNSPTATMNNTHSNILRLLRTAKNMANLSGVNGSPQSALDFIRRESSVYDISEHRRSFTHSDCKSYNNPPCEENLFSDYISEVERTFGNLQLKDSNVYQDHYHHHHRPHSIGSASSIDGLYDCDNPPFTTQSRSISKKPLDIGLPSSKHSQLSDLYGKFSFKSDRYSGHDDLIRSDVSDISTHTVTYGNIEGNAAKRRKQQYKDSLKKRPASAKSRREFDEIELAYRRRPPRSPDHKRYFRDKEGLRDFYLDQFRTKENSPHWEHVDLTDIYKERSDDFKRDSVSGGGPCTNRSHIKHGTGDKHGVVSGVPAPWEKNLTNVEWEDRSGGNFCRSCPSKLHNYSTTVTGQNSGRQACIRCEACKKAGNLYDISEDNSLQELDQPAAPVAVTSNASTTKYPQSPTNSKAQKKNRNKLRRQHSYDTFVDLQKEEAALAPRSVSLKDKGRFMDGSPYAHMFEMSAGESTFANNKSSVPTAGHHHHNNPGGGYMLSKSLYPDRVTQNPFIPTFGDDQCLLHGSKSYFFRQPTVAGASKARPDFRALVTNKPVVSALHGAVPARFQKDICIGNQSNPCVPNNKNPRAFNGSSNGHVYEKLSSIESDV

Row | Compound | Ki [1] | Ki [2] | inhibition [3] | Ki [5] | IC50 [6] | IC50 [7] | also measured
1 | Cc1ccc(CN2CCCN(C(=O)c3ccco3)CC2)c(C)c1 | 690 nM | 3900 nM | 0% |  |  |  | 
2 | O=C(c1ccccc1)N1CCCN(Cc2ccccc2)CC1 | 116 nM |  | 0% |  |  |  | inhibition [4]: 0%
3 | Cc1ccc(CN2CCCN(C(=O)c3cccc4ccccc34)CC2)c(C)c1 | 70 nM | 102 nM |  | 79 nM |  |  | 
4 | Cc1c(C)c2c(c(C)c1O)CCC(C)(C(=O)O)O2 (stereo unspecified) [TROLOX] |  |  |  |  | 18.73 µg/mL (≈ 74.8 µM) | 20.38 µg/mL (≈ 81.4 µM) | 
5 | O=C1O[C@H]([C@@H](O)CO)C(O)=C1O [ASCORBIC ACID] |  |  |  |  | 12.75 µg/mL (≈ 72.4 µM) | 19.27 µg/mL (≈ 109 µM) | 
6 | Cc1ccc(CN2CCCN(C(=O)c3ccc4ccccc4n3)CC2)c(C)c1 | 29 nM | 35 nM |  | 108 nM | 9.43 µg/mL (≈ 25.2 µM) | 17.44 µg/mL (≈ 46.7 µM) | viability at 48 h, 100 µM [8]: 51%
7 | O=C(c1ccncc1)N1CCCN(Cc2ccccc2)CC1 | 267 nM | 495 nM | 0% |  |  |  | 
8 | O=C(c1ccco1)N1CCCN(Cc2ccccc2)CC1 | 333 nM | 560 nM | 1% |  |  |  | 
9 | O=C(c1ccc2ccccc2n1)N1CCCN(Cc2ccccc2)CC1 | 19 nM | 47 nM |  | 1500 nM | 14.26 µg/mL (≈ 41.3 µM) | 20.35 µg/mL (≈ 58.9 µM) | 
10 | O=C(c1cccs1)N1CCCN(Cc2ccccc2)CC1 | 147 nM | 297 nM | 0% |  |  |  | 
11 | O=C(c1cccc2ccccc12)N1CCCN(Cc2ccccc2)CC1 | 41 nM | 187 nM | 9% |  |  |  | 
12 | Cc1ccc(CN2CCCN(C(=O)c3cccs3)CC2)c(C)c1 | 336 nM | 1800 nM | 3% |  |  |  | 
13 | Cc1ccc(CN2CCCN(C(=O)c3ccccc3)CC2)c(C)c1 | 849 nM | 3900 nM |  | 294 nM |  |  | 
14 | Cc1ccc(CN2CCCN(C(=O)c3ccncc3)CC2)c(C)c1 | 254 nM | 2000 nM |  | 116 nM |  |  | 
15 | Cc1ccc(CN2CCCN(C(=O)c3cc4ccccc4o3)CC2)c(C)c1 | 20 nM | 28 nM |  | 59 nM | 10.05 µg/mL (≈ 27.7 µM) | 18.56 µg/mL (≈ 51.2 µM) | Activity (PANC-1): Non-Toxic; Activity (SH-SY5Y): Non-Toxic
16 | O=C(c1cc2ccccc2o1)N1CCCN(Cc2ccccc2)CC1 | 8 nM | 47 nM |  | 1600 nM | 12.71 µg/mL (≈ 38 µM) | 15.89 µg/mL (≈ 47.5 µM) | viability at 48 h, 100 µM [9]: 98%; viability at 48 h, 50 µM [10]: 127%; viability at 48 h, 50 µM [11]: 196%; viability at 48 h, 100 µM [8]: 127%

Reference: ChEMBL document CHEMBL4613279, “Synthesis, Cytotoxicity Evaluation, and Computational Insights of Novel 1,4-Diazepane-Based Sigma Ligands” (ACS Med Chem Lett, 2020)
